Results taken from ChEMBL document CHEMBL1687778, “Genetic determinants involved in the susceptibility of Pseudomonas aeruginosa to beta-lactam antibiotics” (2010).
Values after ≈ are worked out from the molar mass of the structure shown.

Assays:
Pseudomonas aeruginosa [1] = experiment: Antimicrobial activity against Pseudomonas aeruginosa PA14 PA2487 harboring mutation in hypothetical protein by Etest method; format: functional
In short: (§1)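 Overnight LB cultures (37°C) diluted in sterile 0.85% NaCl to about 1 × 10^7 CFU/ml. 100 µl spread on Mueller-Hinton agar, one Etest strip per plate, 18 h at 37°C. Ceftazidime, imipenem and meropenem tested. Wild-type PA14 plate included in each set. Each mutant verified in triplicate.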

Pseudomonas aeruginosa [2] = experiment: Antimicrobial activity against Pseudomonas aeruginosa PA14 PA0503 harboring mutation in Putative biotin synthesis protein BioC by Etest method; format: functional; in short: as §1
Pseudomonas aeruginosa [3] = experiment: Antimicrobial activity against Pseudomonas aeruginosa PA14 PA3247 harboring mutation in putative aspartyl aminopeptidase by Etest method; format: functional; in short: as §1
Pseudomonas aeruginosa [4] = experiment: Antimicrobial activity against Pseudomonas aeruginosa PA14 PA4109 harboring ampR mutant gene by Etest method; format: functional
In short: (§2)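 Etest MIC. Overnight LB cultures at 37°C were diluted in sterile 0.85% NaCl to about 1 × 10^7 CFU/ml. 100 µl was spread on Mueller-Hinton agar, one strip was placed per plate, and plates were incubated at 37°C for 18 h. Equal cell numbers were seeded per plate, and results were verified in triplicate. PA14 wild type was included in each set as a susceptibility control.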

Pseudomonas aeruginosa [5] = experiment: Antimicrobial activity against Pseudomonas aeruginosa PA14 PA14_23420 harboring mutation in putative zinc-binding dehydrogenase by Etest method; format: functional; in short: as §1
Pseudomonas aeruginosa [6] = experiment: Antimicrobial activity against Pseudomonas aeruginosa PA14 PA5003 harboring mutation in conserved hypothetical protein by Etest method; format: functional; in short: as §2
Pseudomonas aeruginosa [7] = experiment: Antimicrobial activity against Pseudomonas aeruginosa PA14 PA4393 harboring mutation in putative permease by Etest method; format: functional; in short: as §2
Pseudomonas aeruginosa [8] = experiment: Antimicrobial activity against Pseudomonas aeruginosa PA14 PA4459 harboring mutation in Conserved hypothetical protein by Etest method; format: functional; in short: as §2
Pseudomonas aeruginosa [9] = experiment: Antimicrobial activity against Pseudomonas aeruginosa PA14 PA0958 harboring oprD mutant gene by Etest method; format: functional; in short: as §1
Pseudomonas aeruginosa [10] = experiment: Antimicrobial activity against Pseudomonas aeruginosa PA14 PA0770 harboring rnc mutant gene by Etest method; format: functional; in short: as §1
Pseudomonas aeruginosa [11] = experiment: Antimicrobial activity against Pseudomonas aeruginosa PA14 PA14_59780 harboring rcsC mutant gene by Etest method; format: functional; in short: as §1
Pseudomonas aeruginosa [12] = experiment: Antimicrobial activity against Pseudomonas aeruginosa PA14 PA0479 harboring mutation in putative transcriptional regulator, LysR family by Etest method; format: functional; in short: as §1
Pseudomonas aeruginosa [13] = experiment: Antimicrobial activity against Pseudomonas aeruginosa PA14 PA2621 harboring clpS mutant gene by Etest method; format: functional; in short: as §1
Pseudomonas aeruginosa [14] = experiment: Antimicrobial activity against Pseudomonas aeruginosa PA14 PA4402 harboring argJ mutant gene by Etest method; format: functional; in short: as §2
Pseudomonas aeruginosa [15] = experiment: Antimicrobial activity against Pseudomonas aeruginosa PA14 PA3259 harboring mutation in conserved hypothetical protein by Etest method; format: functional; in short: as §2
Pseudomonas aeruginosa [16] = experiment: Antimicrobial activity against Pseudomonas aeruginosa PA14 PA4550 harboring fimU mutant gene by Etest method; format: functional; in short: as §2
Pseudomonas aeruginosa [17] = experiment: Antimicrobial activity against Pseudomonas aeruginosa PA14 PA5130 harboring mutation in putative rhodanese-like domain protein by Etest method; format: functional; in short: as §2
Pseudomonas aeruginosa [18] = experiment: Antimicrobial activity against Pseudomonas aeruginosa PA14 PA5174 harboring mutation in putative beta-ketoacyl synthase by Etest method; format: functional; in short: as §2
Pseudomonas aeruginosa [19] = experiment: Antimicrobial activity against Pseudomonas aeruginosa PA14 PA2615 harboring ftsK mutant gene by Etest method; format: functional; in short: as §1
Pseudomonas aeruginosa [20] = experiment: Antimicrobial activity against Pseudomonas aeruginosa PA14 PA4269 harboring rpoC mutant gene by Etest method; format: functional; in short: as §2
Pseudomonas aeruginosa [21] = experiment: Antimicrobial activity against Pseudomonas aeruginosa PA14 PA2023 harboring galU mutant gene by Etest method; format: functional; in short: as §1
Pseudomonas aeruginosa [22] = experiment: Antimicrobial activity against Pseudomonas aeruginosa PA14 PA4069 harboring mutation in putative dTDP-4-rhamnose reductase-related protein by Etest method; format: functional; in short: as §2
Pseudomonas aeruginosa [23] = experiment: Antimicrobial activity against Pseudomonas aeruginosa PA14 PA4005 harboring mutation in conserved hypothetical protein by Etest method; format: functional; in short: as §2
Pseudomonas aeruginosa [24] = experiment: Antimicrobial activity against Pseudomonas aeruginosa PA14 PA1553 harboring mutation in putative cytochrome c oxidase, cbb3 type, subunit II by Etest method; format: functional; in short: as §1
Pseudomonas aeruginosa [25] = experiment: Antimicrobial activity against Pseudomonas aeruginosa PA14 PA4745 harboring nusA mutant gene by Etest method; format: functional; in short: as §2
Pseudomonas aeruginosa [26] = experiment: Antimicrobial activity against Pseudomonas aeruginosa PA14 PA0420 harboring bioA mutant gene by Etest method; format: functional; in short: as §1
Pseudomonas aeruginosa [27] = experiment: Antimicrobial activity against Pseudomonas aeruginosa PA14 PA3721 harboring nalC mutant gene by Etest method; format: functional; in short: as §2
Pseudomonas aeruginosa [28] = experiment: Antimicrobial activity against Pseudomonas aeruginosa PA14 PA3262 harboring fklB mutant gene by Etest method; format: functional; in short: as §2
Pseudomonas aeruginosa [29] = experiment: Antimicrobial activity against Pseudomonas aeruginosa PA14 PA3589 harboring mutation in acetyl-coenzyme A (CoA) acetyltransferase (thiolase) by Etest method; format: functional; in short: as §2
Pseudomonas aeruginosa [30] = experiment: Antimicrobial activity against Pseudomonas aeruginosa PA14 PA0402 harboring pyrB mutant gene by Etest method; format: functional; in short: as §1
Pseudomonas aeruginosa [31] = experiment: Antimicrobial activity against Pseudomonas aeruginosa PA14 PA3145 harboring wbpL mutant gene by Etest method; format: functional; in short: as §1
[32] = system: Pseudomonas aeruginosa PA14; experiment: Activity of Beta-lactamase in Pseudomonas aeruginosa PA14 PA4109 harboring ampR mutant gene assessed as nitrocefin hydrolysis per mg of protein by spectrophotometry
In short: (§3)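 Cells grown to OD600 1.0, pelleted and resuspended in 0.1 M KH2PO4-Na2HPO4 pH 7.0. Crude extract made by two freeze-thaw cycles plus sonication on ice. β-Lactamase read as absorbance change at 485 nm with 50 µM nitrocefin in the same pH 7.0 phosphate buffer. Extract protein measured by BCA against a bovine serum albumin standard.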

[33] = system: Pseudomonas aeruginosa PAO1; experiment: Activity of Beta-lactamase in Pseudomonas aeruginosa PAO1 PA3047 harboring dacB mutant gene assessed as nitrocefin hydrolysis per mg of protein by spectrophotometry; in short: as §3
[34] = system: Pseudomonas aeruginosa PAO1; experiment: Activity of wild type Pseudomonas aeruginosa PAO1 Beta-lactamase assessed as nitrocefin hydrolysis per mg of protein by spectrophotometry; in short: as §3
[35] = system: Pseudomonas aeruginosa PAO1; experiment: Activity of Beta-lactamase in Pseudomonas aeruginosa PAO1 PA4109 harboring ampR mutant gene assessed as nitrocefin hydrolysis per mg of protein by spectrophotometry; in short: as §3
[36] = system: Pseudomonas aeruginosa PA14; experiment: Activity of Beta-lactamase in Pseudomonas aeruginosa PA14 PA3047 harboring dacB mutant gene assessed as nitrocefin hydrolysis per mg of protein by spectrophotometry; in short: as §3
[37] = system: Pseudomonas aeruginosa PA14; experiment: Activity of Beta-lactamase in Pseudomonas aeruginosa PA14 PA3047 harboring complemented dacB mutant gene assessed as nitrocefin hydrolysis per mg of protein by spectrophotometry; in short: as §3
[38] = system: Pseudomonas aeruginosa PA14; experiment: Activity of wild type Pseudomonas aeruginosa PA14 Beta-lactamase assessed as nitrocefin hydrolysis per mg of protein by spectrophotometry; in short: as §3
[39] = system: Pseudomonas aeruginosa PA14; experiment: Activity of Beta-lactamase in Pseudomonas aeruginosa PA14 PA4020 harboring mpl mutant gene assessed as nitrocefin hydrolysis per mg of protein by spectrophotometry; in short: as §3

C[C@@H](O)[C@H]1C(=O)N2C(C(=O)O)=C(S[C@@H]3CN[C@H](C(=O)N(C)C)C3)[C@H](C)[C@H]12 [MEROPENEM]
MIC (Pseudomonas aeruginosa [1]): 0.125 mg/L (≈ 0.326 µM)
MIC (Pseudomonas aeruginosa [2]): 0.125 mg/L (≈ 0.326 µM)
MIC (Pseudomonas aeruginosa [3]): 0.125 mg/L (≈ 0.326 µM)
MIC (Pseudomonas aeruginosa [4]): 0.125 mg/L (≈ 0.326 µM)
MIC (Pseudomonas aeruginosa [5]): 0.125 mg/L (≈ 0.326 µM)
MIC (Pseudomonas aeruginosa [6]): 0.25 mg/L (≈ 0.652 µM)
MIC (Pseudomonas aeruginosa [7]): 0.19 mg/L (≈ 0.495 µM)
MIC (Pseudomonas aeruginosa [8]): 0.125 mg/L (≈ 0.326 µM)
MIC (Pseudomonas aeruginosa [9]): 1 mg/L (≈ 2.61 µM)
MIC (Pseudomonas aeruginosa [10]): 0.047 mg/L (≈ 0.123 µM)
MIC (Pseudomonas aeruginosa [11]): 0.125 mg/L (≈ 0.326 µM)
MIC (Pseudomonas aeruginosa [12]): 0.047 mg/L (≈ 0.123 µM)
MIC (Pseudomonas aeruginosa [13]): 0.19 mg/L (≈ 0.495 µM)
MIC (Pseudomonas aeruginosa [14]): 0.19 mg/L (≈ 0.495 µM)
MIC (Pseudomonas aeruginosa [15]): 0.125 mg/L (≈ 0.326 µM)
MIC (Pseudomonas aeruginosa [16]): 0.125 mg/L (≈ 0.326 µM)
MIC (Pseudomonas aeruginosa [17]): 0.125 mg/L (≈ 0.326 µM)
MIC (Pseudomonas aeruginosa [18]): 0.125 mg/L (≈ 0.326 µM)
MIC (Pseudomonas aeruginosa [19]): 0.064 mg/L (≈ 0.167 µM)
MIC (Pseudomonas aeruginosa [20]): 0.094 mg/L (≈ 0.245 µM)
MIC (Pseudomonas aeruginosa [21]): 0.38 mg/L (≈ 0.991 µM)
MIC (Pseudomonas aeruginosa [22]): 0.064 mg/L (≈ 0.167 µM)
MIC (Pseudomonas aeruginosa [23]): 0.094 mg/L (≈ 0.245 µM)
MIC (Pseudomonas aeruginosa [24]): 0.125 mg/L (≈ 0.326 µM)
MIC (Pseudomonas aeruginosa [25]): 0.125 mg/L (≈ 0.326 µM)
MIC (Pseudomonas aeruginosa [26]): 0.094 mg/L (≈ 0.245 µM)
MIC (Pseudomonas aeruginosa [27]): 0.38 mg/L (≈ 0.991 µM)
MIC (Pseudomonas aeruginosa [28]): 0.125 mg/L (≈ 0.326 µM)
MIC (Pseudomonas aeruginosa [29]): 0.125 mg/L (≈ 0.326 µM)
MIC (Pseudomonas aeruginosa [30]): 0.125 mg/L (≈ 0.326 µM)
MIC (Pseudomonas aeruginosa [31]): 0.094 mg/L (≈ 0.245 µM)

CC(C)(O/N=C(\C(=O)N[C@@H]1C(=O)N2C(C(=O)[O-])=C(C[n+]3ccccc3)CS[C@H]12)c1csc(N)n1)C(=O)O [CEFTAZIDIME]
Activity [32]: 257 nmol/min
Activity [33]: 274 nmol/min
MIC (Pseudomonas aeruginosa [1]): 2 mg/L (≈ 3.66 µM)
Activity [34]: 6.9 nmol/min
MIC (Pseudomonas aeruginosa [2]): 0.5 mg/L (≈ 0.915 µM)
MIC (Pseudomonas aeruginosa [3]): 2 mg/L (≈ 3.66 µM)
MIC (Pseudomonas aeruginosa [4]): 4 mg/L (≈ 7.32 µM)
MIC (Pseudomonas aeruginosa [5]): 2 mg/L (≈ 3.66 µM)
MIC (Pseudomonas aeruginosa [6]): 3 mg/L (≈ 5.49 µM)
MIC (Pseudomonas aeruginosa [7]): 0.75 mg/L (≈ 1.37 µM)
MIC (Pseudomonas aeruginosa [8]): 1.5 mg/L (≈ 2.74 µM)
MIC (Pseudomonas aeruginosa [9]): 0.75 mg/L (≈ 1.37 µM)
MIC (Pseudomonas aeruginosa [10]): 0.5 mg/L (≈ 0.915 µM)
MIC (Pseudomonas aeruginosa [11]): 0.38 mg/L (≈ 0.695 µM)
MIC (Pseudomonas aeruginosa [12]): 2 mg/L (≈ 3.66 µM)
MIC (Pseudomonas aeruginosa [13]): 4 mg/L (≈ 7.32 µM)
MIC (Pseudomonas aeruginosa [14]): 3 mg/L (≈ 5.49 µM)
Activity [35]: 111 nmol/min
MIC (Pseudomonas aeruginosa [15]): 1.5 mg/L (≈ 2.74 µM)
MIC (Pseudomonas aeruginosa [16]): 2 mg/L (≈ 3.66 µM)
MIC (Pseudomonas aeruginosa [17]): 0.75 mg/L (≈ 1.37 µM)
MIC (Pseudomonas aeruginosa [18]): 1 mg/L (≈ 1.83 µM)
MIC (Pseudomonas aeruginosa [19]): 0.25 mg/L (≈ 0.457 µM)
MIC (Pseudomonas aeruginosa [20]): 0.5 mg/L (≈ 0.915 µM)
Activity [36]: 110 nmol/min
MIC (Pseudomonas aeruginosa [21]): 3 mg/L (≈ 5.49 µM)
MIC (Pseudomonas aeruginosa [22]): 0.75 mg/L (≈ 1.37 µM)
MIC (Pseudomonas aeruginosa [23]): 0.75 mg/L (≈ 1.37 µM)
Activity [37]: 3.8 nmol/min
Activity [38]: 4.9 nmol/min
Activity [39]: 96 nmol/min
MIC (Pseudomonas aeruginosa [24]): 0.75 mg/L (≈ 1.37 µM)
MIC (Pseudomonas aeruginosa [25]): 0.75 mg/L (≈ 1.37 µM)
MIC (Pseudomonas aeruginosa [26]): 0.5 mg/L (≈ 0.915 µM)
MIC (Pseudomonas aeruginosa [27]): 1.5 mg/L (≈ 2.74 µM)
MIC (Pseudomonas aeruginosa [28]): 0.75 mg/L (≈ 1.37 µM)
MIC (Pseudomonas aeruginosa [29]): 2 mg/L (≈ 3.66 µM)
MIC (Pseudomonas aeruginosa [30]): 0.38 mg/L (≈ 0.695 µM)
MIC (Pseudomonas aeruginosa [31]): 2 mg/L (≈ 3.66 µM)
